In ChEMBL document CHEMBL4359875, “Development of novel theranostic agents for in vivo amyloid imaging and protective effects on human neuroblastoma cells” (Eur J Med Chem, 2019):
Activity calls are given as the source filed them. No cut-off for these calls is given here.

Key:
SH-SY5Y = experiment: Dark toxicity against human SH-SY5Y cells assessed as reduction in cell viability at 50 uM incubated for 24 hrs by MTT assay; format: cell-based
Outline: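 SH-SY5Y seeded at 5000 cells/well and incubated overnight. Compound added at a range of concentrations for 24 h, run with or without light exposure. MTT (5 mg/mL) added for 4 h, then absorbance read at 570 nm.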

[1] = target: T1, Amyloid-beta precursor protein (Homo sapiens, UniProt P05067); experiment: Binding affinity to amyloid beta 1 to 42 (unknown origin) in PBS buffer at pH 7.4 assessed as increase in blue shift in maximum absorption at 0.2 uM by fluorescence based assay
Outline: (§1)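 Fluorescence titration in PBS pH 7.4: probe 0.2 μM with stepwise addition of synthetic Aβ1-42 aggregates (0 to 10.0 μM). Emission maxima compared with probe alone in PBS.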

[2] = Stability in mouse plasma assessed as remaining compound at 50 uM incubated for 30 to 60 mins by HPLC analysis; format: ADME, cell-free; settings: read-out: Stability
Outline: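 Compound in ethanol (50 μM) added to plasma (1:9 by volume), with PBS as the standard. Incubated at 37 °C for 30 or 60 min. Mixture treated twice with acetonitrile and centrifuged. Supernatant analysed by HPLC on C18 with CH3CN/H2O 85:15 at 1 mL/min, 30 °C.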

[3] = target: T1, Amyloid-beta precursor protein; experiment: Binding affinity to amyloid beta 1 to 42 (unknown origin) in PBS buffer at pH 7.4 assessed as binding constant by fluorescence based assay
Outline: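 Synthetic Aβ1-42 aggregates in PBS. Kd from a saturation binding assay read by fluorescence. Triplicate, mean ± SD.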

[4] = Photostability of compound; format: physicochemical
[5] = target: T1, Amyloid-beta precursor protein; experiment: Inhibition of amyloid beta 1 to 42 (unknown origin)-induced ROS production in human SH-SY5Y cells at 1 and 5 uM incubated for 24 hrs by DCFH-DA staining based fluorescence assay; format: cell-based
Outline: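 SH-SY5Y at 5000 cells/well, incubated overnight. Medium then replaced with Aβ1-42 (2 μM final) alone or with compound (1 and 5 μM) for 24 h at 37 °C, 5% CO2. DCFH-DA 10 μM added for 30 min at 37 °C, cells washed twice. Fluorescence read at ex/em 488/525 nm. Mean ± SD, Student's t test.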

[6] = Metal chelating activity assessed as compound-Cu2+ complex formation at 20 uM by UV-visible spectroscopy
Outline: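 UV/Vis titration: compound 20 μM in water with CuSO4 added from 0 to 1000 μM. Spectrum recorded after each addition. Triplicate.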

[7] = target: T1, Amyloid-beta precursor protein; experiment: Inhibition of amyloid beta 1 to 42 (unknown origin)-induced cytotoxicity in human SH-SY5Y cells at 1 to 5 uM incubated for 24 hrs by MTT assay; format: cell-based
Outline: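 SH-SY5Y at 5000 cells/well, incubated overnight. Treated for 24 h with 5 μM Aβ1-42 monomer plus compound (1 or 5 μM). MTT (5 mg/mL) added for 4 h, absorbance read at 570 nm.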

[8] = target: T1, Amyloid-beta precursor protein; experiment: Binding affinity to amyloid beta 1 to 42 (unknown origin) in PBS buffer at pH 7.4 assessed as increase in red shift in maximum absorption at 0.2 uM by fluorescence based assay; outline: as §1
[9] = target: Amyloid-beta precursor protein (Mus musculus) (UniProt P12023); experiment: Binding affinity to amyloid beta 1 to 42 in double transgenic C57BL/6 APPswe/PSEN1 mouse assessed as plaque formation in hippocampus region at 1 uM incubated for 5 mins by fluorescence microscopy
Outline: (§2)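 Frozen brain sections from male APP/PS1 double transgenic mice and age-matched male C57BL/6 wild-type mice, both 10 months old. Sections were washed in PBS to remove OCT, then stained with 1 μM probe or ThT in 10% ethanol for 5 min at room temperature. They were washed twice with ethanol and PBS (0.1 M, pH 7.4) for 10 min. Cortex and hippocampus were imaged by fluorescence microscopy with GFP and Cy5 filter sets.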

[10] = target: Amyloid-beta precursor protein (Mus musculus) (UniProt P12023); experiment: Binding affinity to amyloid beta 1 to 42 in C57BL/6 mouse brain hippocampus assessed as plague formation at 1 uM incubated for 5 mins by fluorescence microscopy; outline: as §2
Mus musculus [11] = experiment: In vivo binding affinity to amyloid beta 1 to 42 in APP/PS1 double transgenic C57BL/6 mouse brain assessed as amyloid-beta plaque-compound complex formation at 4 mg/kg, iv measured for 5 to 60 mins by NIR imaging analysis; format: functional, organism-based
Outline: (§3)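 Male APP/PS1 double-transgenic and age-matched wild-type C57BL/6 mice, 12 months old, shaved. Compound 4 mg/kg in 50 μl of 20% DMSO/80% propylene glycol given via tail vein. Mice kept under 2.5% isoflurane in oxygen. Head NIR fluorescence imaged before and at time points from 5 to 60 min after dosing.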

Mus musculus [12] = experiment: In vivo binding affinity to amyloid beta 1 to 42 in C57BL/6 mouse brain assessed as amyloid-beta plaque-compound complex formation at 4 mg/kg, iv measured for 5 to 60 mins by NIR imaging analysis; format: functional, organism-based; outline: as §3
[13] = target: Amyloid-beta precursor protein (Mus musculus) (UniProt P12023); experiment: Binding affinity to amyloid beta 1 to 42 in C57BL/6 mouse brain cortex assessed as plague formation at 1 uM incubated for 5 mins by fluorescence microscopy; outline: as §2
[14] = target: T1, Amyloid-beta precursor protein; experiment: Inhibition of amyloid beta 1 to 42 aggregation in human SH-SY5Y cells incubated for 48 hrs by fluorescence microscopy; format: cell-based
Outline: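 SH-SY5Y seeded at 2000 cells/well with Aβ1-42 monomer (0.25 μM) alone or plus compound (0.05 or 0.5 μM), 48 h at 37 °C, 5% CO2. Controls got compound after the 2 days. Read as average pixel intensity of four random fields by fluorescence microscopy. Three independent experiments.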

[15] = target: Amyloid-beta precursor protein (Mus musculus) (UniProt P12023); experiment: Binding affinity to amyloid beta 1 to 42 in double transgenic C57BL/6 APPswe/PSEN1 mouse assessed as plaque formation in cortex region at 1 uM incubated for 5 mins by fluorescence microscopy; outline: as §2

T1 sequence (P05067 whole entry): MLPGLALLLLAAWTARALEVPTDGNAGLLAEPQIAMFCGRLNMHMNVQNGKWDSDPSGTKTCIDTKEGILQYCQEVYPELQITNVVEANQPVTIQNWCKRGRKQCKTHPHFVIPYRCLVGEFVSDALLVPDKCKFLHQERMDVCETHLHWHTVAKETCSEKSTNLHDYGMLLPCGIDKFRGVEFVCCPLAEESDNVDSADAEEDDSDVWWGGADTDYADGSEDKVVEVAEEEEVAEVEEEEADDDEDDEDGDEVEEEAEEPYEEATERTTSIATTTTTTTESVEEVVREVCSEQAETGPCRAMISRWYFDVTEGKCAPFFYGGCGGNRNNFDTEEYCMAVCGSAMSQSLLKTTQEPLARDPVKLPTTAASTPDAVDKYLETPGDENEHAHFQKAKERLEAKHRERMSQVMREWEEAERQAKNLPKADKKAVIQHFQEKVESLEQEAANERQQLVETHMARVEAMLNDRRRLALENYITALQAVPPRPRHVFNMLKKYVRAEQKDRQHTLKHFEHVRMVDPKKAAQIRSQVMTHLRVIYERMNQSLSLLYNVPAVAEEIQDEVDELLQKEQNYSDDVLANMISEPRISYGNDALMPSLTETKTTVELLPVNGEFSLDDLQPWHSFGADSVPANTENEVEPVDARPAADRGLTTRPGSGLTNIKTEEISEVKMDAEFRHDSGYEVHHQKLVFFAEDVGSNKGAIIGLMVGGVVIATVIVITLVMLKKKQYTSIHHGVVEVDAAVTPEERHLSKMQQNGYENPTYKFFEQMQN
Sequence of Amyloid-beta precursor protein (Mus musculus) (P12023 whole entry): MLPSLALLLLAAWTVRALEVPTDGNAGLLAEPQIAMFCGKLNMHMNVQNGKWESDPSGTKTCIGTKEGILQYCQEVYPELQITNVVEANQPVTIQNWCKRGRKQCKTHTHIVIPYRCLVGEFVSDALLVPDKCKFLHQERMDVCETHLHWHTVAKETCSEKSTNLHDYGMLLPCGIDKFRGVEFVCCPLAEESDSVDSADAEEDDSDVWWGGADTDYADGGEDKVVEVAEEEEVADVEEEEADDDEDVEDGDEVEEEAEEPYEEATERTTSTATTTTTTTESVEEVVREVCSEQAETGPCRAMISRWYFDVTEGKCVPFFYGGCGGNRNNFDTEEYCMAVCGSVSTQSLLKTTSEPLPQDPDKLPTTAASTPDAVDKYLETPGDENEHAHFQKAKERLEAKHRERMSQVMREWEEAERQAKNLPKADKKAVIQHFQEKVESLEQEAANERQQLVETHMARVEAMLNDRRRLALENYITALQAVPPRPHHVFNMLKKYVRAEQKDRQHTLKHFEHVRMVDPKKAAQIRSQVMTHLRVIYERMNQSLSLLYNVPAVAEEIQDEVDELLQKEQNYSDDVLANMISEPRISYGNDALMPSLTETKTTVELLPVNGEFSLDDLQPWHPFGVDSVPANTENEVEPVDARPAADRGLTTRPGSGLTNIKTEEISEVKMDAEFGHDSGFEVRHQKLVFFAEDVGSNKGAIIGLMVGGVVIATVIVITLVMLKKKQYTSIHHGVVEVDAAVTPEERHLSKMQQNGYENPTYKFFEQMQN

Compound | Activity (SH-SY5Y) | fold change (FC) [1] | remaining at 50 µM [2] | Kd [3] | Stability [4] | Activity [5] | Activity [6] | Activity [7] | fold change (FC) [8] | Activity [9] | Activity [10] | Activity (Mus musculus [11]) | Activity (Mus musculus [12]) | Activity [13] | inhibition [14] | Activity [15]
CCOC(=O)CN(CC(=O)OCC)C(=O)CN1C(=O)/C(=C\c2ccc3c(c2)Sc2ccccc2N3C)SC1=S | Non-Toxic | 38.3 | > 96% | 46.3 nM | Stable |  |  |  |  |  |  |  |  |  |  | 
CN1c2ccccc2Sc2cc(/C=C3/SC(=S)N(CC(=O)N(CC(=O)O)CC(=O)O)C3=O)ccc21 | Non-Toxic |  | > 96% | 76.5 nM | Stable | Active | Active | Active | 2.4 |  |  |  |  |  |  | 
CN1c2ccccc2Sc2cc(/C=C3/SC(=S)N(CC(=O)OCC(O)CO)C3=O)ccc21 (stereo not drawn) | Non-Toxic | 9.5 | > 96% | 34.9 nM | Stable | Active | Active | Active |  |  |  |  |  |  |  | 
CN1c2ccccc2Sc2cc(/C=C3/SC(=S)N(CC(=O)OCC4COC(C)(C)O4)C3=O)ccc21 (stereo not drawn) | Non-Toxic | 22 | > 96% | 24.5 nM | Stable |  |  |  |  | Active | inactive | Active | inactive | inactive | Dose-dependent effect | Active
